According to ChEMBL document CHEMBL3588770, “Novel spirohydantoin derivative as a potent multireceptor-active antipsychotic and antidepressant agent” (Bioorg Med Chem, 2015):
Calls of active or inactive are those of the source. The rule behind the calls is not given here.

What was measured:
Mus musculus [1] = test: Toxicity in Swiss albino mouse assessed as stimulation of spontaneous locomotor activity at 2.5 to 5 mg/kg, ip measured during 2-6 mins session; assay type: organism-based; details: in vivo
Summary of the method: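 Male Swiss albino mice, 8-10 per dose, received compound i.p. 60 min before testing. Each mouse was placed individually in a cage on an infrared activity monitor. Channel crossings (ambulation) were counted from 2 to 6 min, matching the forced swim test observation window.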

Mus musculus [2] = test: In vivo partial agonist activity at 5HT1A receptor in CD-1 mouse assessed as change in body temperature at 5 mg/kg, ip measured after 120 mins (reference value: -0.1 degC); assay type: functional, organism-based
Summary of the method: (§1)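 Male CD-1 mice, 7-9 per dose, compound suspended in 1% aqueous Tween 80 and given i.p. at 10 ml/kg. Rectal temperature was taken by thermometer 30, 60, 90 and 120 min after dosing. Change (Δt) is expressed against basal temperature measured at the start. Mean ± SEM, one-way ANOVA with Bonferroni test.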

Mus musculus [3] = test: Toxicity in ip dosed spontaneous locomotor activity CD-1 mouse model assessed as dose required to cause sedation; assay type: organism-based; details: in vivo
Summary of the method: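 CD-1 mice, 8-10 per dose, with compound given i.p. in 1% Tween 80 suspension 60 min before testing. After 30 min habituation in individual cages, ambulation (channel crossings) was counted over 1 h, recorded every 5 min. Mean ± SEM, one-way ANOVA with Bonferroni test.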

Rattus norvegicus = test: Inhibition of 8-OH-DPAT-induced lower lip retraction in Wistar rat at 5 to 40 mg/kg, ip administered 45 mins before 8-OH-DPAT administration; assay type: functional, organism-based
Summary of the method: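 Wistar rats, 5-6 per dose, given compound i.p. (1% Tween 80 suspension) 45 min before 8-OH-DPAT (1 mg/kg). Lower lip retraction was scored 15, 30 and 45 min after 8-OH-DPAT on a 0/0.5/1 scale (incisor visibility), giving a maximum total of 3. Mean ± SEM, ANOVA with Bonferroni test.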

Mus musculus [4] = test: Antipsychotic activity in CD-1 mouse assessed as inhibition of D-amphetamine-induced hyperlocomotor activity at 0.156 to 0.625 mg/kg, ip; assay type: functional, organism-based
Summary of the method: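 Male CD-1 mice, 8-10 per dose. d-Amphetamine was given s.c. 30 min pretest; test compound i.p. 60 min pretest in 1% Tween 80. After 30 min habituation in the activity monitor, ambulation crossings were counted for 1 h, recorded every 5 min.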

Mus musculus [5] = test: Toxicity in ip dosed CD-1 mouse assessed as minimum dose required for induction of catalepsy by bar test; assay type: organism-based; details: in vivo
Summary of the method: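 Male CD-1 mice, 10 per group, given compound i.p. (1% Tween 80 suspension). Forelimbs were placed on a horizontal rod 4 cm high at 30, 60 and 120 min. Catalepsy was scored up to 3 (≥60 s on bar). Minimum cataleptogenic dose is the lowest dose giving a mean score ≥1 at any of those times.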

Mus musculus [6] = test: Anti-depressant like activity in Swiss albino mouse assessed as shortening of immobility time at 5 mg/kg, ip by forced swim test; assay type: functional
Summary of the method: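 Forced swim test in male Swiss albino mice, 7-9 per dose. Compound was given i.p. in 1% Tween 80 at 10 ml/kg, 60 min pretest. Mice swam for 6 min in a cylinder with 6 cm of water at 23-25 °C. Immobility was scored over the last 4 min. Analysis was one-way ANOVA with Bonferroni.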

Mus musculus [7] = test: In vivo antagonist activity at D2 receptor in ip dosed Swiss albino mouse assessed as inhibition of apomorphine-induced climbing behaviour administered 10 mins prior to apomophine injection measured after 20 mins; assay type: functional
Summary of the method: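 Male Swiss albino mice, 5-6 per dose, in metal-bar cages. Compound i.p. was followed 10 min later by apomorphine 3 mg/kg i.p. Climbing time (2–4 paws on the wall) was measured for 2 min starting 20 min after apomorphine. ID50 is the dose inhibiting climbing by 50%.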

Mus musculus [8] = test: In vivo partial agonist activity at 5HT1A receptor in CD-1 mouse assessed as change in body temperature at 10 mg/kg, ip administered 15 mins after 5HT1A receptor antagonist WAY100635 injection measured after 60 mins (reference value: -0.1 degC); assay type: functional, organism-based
Summary of the method: (§2)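 Male CD-1 mice, 7-9 per dose. WAY 100635 (0.3 mg/kg) was given 15 min before the compound i.p. Rectal temperature was recorded 30 and 60 min after the compound, as the change from basal temperature.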

Mus musculus [9] = test: In vivo partial agonist activity at 5HT1A receptor in CD-1 mouse assessed as change in body temperature at 5 mg/kg, ip measured after 60 mins (reference value: -0.1 degC); assay type: functional, organism-based; summary of the method: as §1
Mus musculus [10] = test: In vivo partial agonist activity at 5HT1A receptor in CD-1 mouse assessed as change in body temperature at 10 mg/kg, ip administered 15 mins after 5HT1A receptor antagonist WAY100635 injection measured after 30 mins (reference value: -0.1 degC); assay type: functional, organism-based; summary of the method: as §2
Mus musculus [11] = test: In vivo partial agonist activity at 5HT1A receptor in CD-1 mouse assessed as change in body temperature at 10 mg/kg, ip measured after 60 mins (reference value: -0.1 degC); assay type: functional, organism-based; summary of the method: as §1
Mus musculus [12] = test: In vivo partial agonist activity at 5HT1A receptor in CD-1 mouse assessed as change in body temperature at 10 mg/kg, ip measured after 90 mins (reference value: -0.1 degC); assay type: functional, organism-based; summary of the method: as §1

COc1ccccc1N1CCN(CCCCN2C(=O)NC3(CCCc4ccccc43)C2=O)CC1 (stereo not drawn)
Activity (Mus musculus [1]): Non-toxic | deltaT (Mus musculus [2]): -0.6 °C | Activity (Mus musculus [3]): 2.5 mg/kg | inhibition (Rattus norvegicus): Active | inhibition (Mus musculus [4]): Active | Activity (Mus musculus [5]): 30 mg/kg | inhibition in vivo at 5 mg/kg (Mus musculus [6]): 45% | ED50 (Mus musculus [7]): 37.9 mg/kg | deltaT (Mus musculus [8]): -1 °C | deltaT (Mus musculus [9]): -0.7 °C | deltaT (Mus musculus [10]): -1.1 °C | deltaT (Mus musculus [11]): -1.3 °C | deltaT (Mus musculus [12]): -1.3 °C
